# High-throughput results as filed in PubChem.
# An excerpt weighted towards active compounds, which were near 4.9% of everything screened.
# STAT3 act-1 = increases IL-6 driven STAT3 reporter signal | activation (% of control), % at 5.6 µM | 190,000 tested, 0.91% active | U3A cells, IL-6 STAT3-luciferase reporter, luminescence; 100% = signal with IL-6 EC80 alone;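 active means activation above the screen-wide mean of compound activation plus 3 SD, cut at about 130% in these data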;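 further: 0% = background luminescence of wells with medium and substrate only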
#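 Material: STAT1-lacking human U3A cells, STAT3 luciferase reporter | Benchmarks: IL-6-only wells as 100% reference | Probe or stimulus: IL-6 (33 ng/mL) | Timing: Compound 1 h, then IL-6 6 h at 37 °C | Detection: Luminescence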
# APP 5'UTR act = activates APP 5'UTR luciferase reporter. SH-SY5Y APP 5'UTR luciferase reporter, luminescence; zero percent = DMSO vehicle wells. activation, % at 2 µM. 190,000 tested, 1% active. AID 1276;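 active means activation above a set limit, based on mean plus 3 SD of controls, cut at about 140% in these data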
# STAT3 inh = inhibitors of IL-6 induced STAT3 signaling; U3A cells, IL-6 STAT3-luciferase reporter, luminescence; host cell line lacks STAT1; inhibition, % at 5.5 µM; 190,000 tested, 0.89% active;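 active means inhibition above the mean inhibition across all screened compounds plus 3 SD, cut at about 44% in these data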;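 further: 0% = DMSO only wells and 100% = 100 µM nifuroxazide control wells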
# NF-kB expr up = raises NF-kB expression in human neuronal cells | 190,000 tested, 1.6% active | NF-kB reporter expression; hits give high values | fold change at 12.5 µM | AID 1239; in the data active means fold change above about 3.3
# STAT1 act-1 = STAT1 signaling activation; AID 932; activation (% of control), % at 5.5 µM; 200,000 tested, 2.6% active; NIH 3T3 STAT1-luciferase reporter, IFN-gamma, luminescence; 100% = IFN-gamma alone, no compound;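 active means activation above the screen-wide mean activation plus 3 SD, cut at about 130% in these data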;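 further: raw ratio to IFN-gamma control signal so 100% means no change and 0% no light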
# STAT1 blocker = inhibitors of IFN-gamma induced STAT1 signaling; NIH 3T3 STAT1-luciferase reporter, luminescence; inhibition, % at 5.5 µM; 200,000 tested, 0.35% active; AID 920;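 active means inhibition above a set limit, the mean inhibition across all tested compounds plus 3 SD, cut at about 34% in these data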;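 further: 0% = IFN-gamma with DMSO and 100% = IFN-gamma with 300 µM nifuroxazide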
# STAT3 act-2 = confirmation of STAT3 signaling activators | shares compounds with STAT3 act-1 | U3A STAT3-luciferase reporter, IL-6 potentiation, luminescence; U3A cells lack STAT1; 100 means same as IL-6 alone | 1,200 tested, 64% active | AID 1267 | potentiation (% of control), % at 5.7 µM;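 active means percent activation of the STAT3 luciferase reporter above a set limit taken from the earlier primary screen, cut at about 130% in these data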;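 further: 0% = background signal of medium plus substrate and 100% = median of IL-6 with DMSO wells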
# NFkB act STAT3ct = counter-screen for STAT3 activators: NF-kappaB activation | shares compounds with STAT3 act-1 | human cells, NF-kappaB reporter activation | activation (% of control), % at 5.7 µM | 1,200 tested, 11% active | AID 1309; in the data active means activation above about 120%;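 further: reporter induced by TNF-alpha stimulation; 100% = median of stimulated DMSO wells and 0% = no signal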
# STAT1 act-2 = counter-screen for STAT3 activators: STAT1 activation; NIH 3T3 STAT1-luciferase reporter, IFN-gamma, luminescence; 1,200 tested, 13% active; activation (% of control), % at 5.7 µM; shares compounds with STAT3 act-1;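 active means activation above the solvent-only control well mean plus 3 SD, set per screening run, cut at about 120% in these data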;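 further: 100% = IFN-gamma with DMSO median signal so 100% means no change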
# * hit, by the source's call; i = inactive; nt = not tested or not shown; + = active, no number.
SMILES,STAT3 act-1,APP 5'UTR act,STAT3 inh,NF-kB expr up,STAT1 act-1,STAT1 blocker,STAT3 act-2,NFkB act STAT3ct,STAT1 act-2
O=C(Oc1ccccc1O)c1cccc2ccccc12,141*,-5,-42,3.5*,109,-11,132,102,103
COc1ccc2oc(=Nc3cccc(F)c3)c(C(N)=O)cc2c1,92,7,12,1.2,123,-28,nt,nt,nt
CCCCCc1nnc(NC(=O)Cn2cnc3ccccc3c2=O)s1,100,7,2,0.97,93,8,nt,nt,nt
CC(C)(C)S(=O)(=O)c1cnc2c(-c3ccc(Cl)cc3)cnn2c1N,100,-7,8,1.5,107,-8,nt,nt,nt
c1ccc2c(c1)CCCN2c1nc2ccccc2n2cnnc12,164*,12,-65,0.58,106,-7,163*,110,109
CCn1c(COc2ccc(C)cc2)nnc1SCc1ccc(C#N)cc1,90,-9,16,1,101,-1,nt,nt,nt
CC(=O)c1ccc(-c2ccc(C(=O)N3CCCc4ccccc43)o2)cc1,94,31,11,1.3,125,-24,nt,nt,nt
CCCNCC1C(Oc2ccc(Cl)cc2)C(=O)N1c1ccccc1C (stereo not drawn),103,-4,-6,0.91,105,-6,nt,nt,nt
Oc1cccc2ccc(/C=C/c3cccs3)nc12,148*,148*,-53,3.2,100,0,189*,121*,102
Cc1ccc(/C(CSc2nccn2-c2ncc(C(F)(F)F)cc2Cl)=N\O)cc1,96,1,11,0.84,81,22,nt,nt,nt
Nc1ccc(Cc2nc3cc4ccccc4cc3[nH]2)cc1,136*,36,-39,1.9,112,-13,143*,113,130*
CCc1nc2c(c(=O)c3ccccc3n2C)c(=O)n1CCc1ccc(OC)cc1,144*,-12,-52,0.61,110,-11,202*,92,113
COC(=O)c1cnn(-c2nc3c(C)cccc3s2)c1C,140*,1,-40,2,101,-1,134*,108,116
Cc1ccccc1CSc1nnc(C)n1N,108,-15,-6,1.4,101,-1,nt,nt,nt
COc1ccc(/C=C/C(=O)c2cc(F)ccc2OC(=O)c2ccccc2C)cc1OC,143*,-97,-48,2.6,100,1,103,156*,102
COc1ccc(NC(=O)c2[nH]c(C)c(C(C)=O)c2C)cc1,143*,28,-46,1.9,118,-22,159*,121*,129*
C/C(CCN1CCCCc2nc(C)c(C)cc21)=N\O[C@H](C)c1cn([C@H](CO)Cc2ccccc2)nn1,103,5,-7,0.77,104,-5,nt,nt,nt
Cc1ccc(C(=O)N2CCN(S(=O)(=O)c3ccc(C)cc3)CC2)cc1,146*,33,-56,0.95,96,5,112,103,99
CC(=O)c1cccc2c(O)c(C3=Nc4ccccc4C3=O)[nH]c12,138*,105,-42,4.1*,105,-5,152*,136*,181*
Cc1cc(C)c(C#N)c(SCc2nc3ccccc3[nH]2)n1,185*,148*,-87,2.9,117,-18,165*,110,105
O=C1N(c2ccccc2)C[C@@H]2C[C@@H](c3cc4ccccc4o3)N3CCC[C@@]123,141*,-95,-41,0.49,105,-7,156*,43,107
O=C(N/N=C/c1c[nH]c2ccccc12)c1[nH]c2ccc(Br)cc2c1-c1ccccc1,150*,-92,-64,3.6*,109,-9,115,157*,107
Cc1ccc2cc(C)c3nnc(SCC(=O)c4cccs4)n3c2c1C,109,7,-10,1.4,89,12,nt,nt,nt
O=c1cc(-c2ccccc2)[nH]n1-c1nc2ccccc2[nH]1,155*,7,-53,1.1,113,-14,141*,157*,141*
Cc1ccc(NC(=O)COc2ccc(Br)cc2CO)cc1,90,-3,13,1.4,110,-16,nt,nt,nt
SMILES,STAT3 act-1,APP 5'UTR act,STAT3 inh,NF-kB expr up,STAT1 act-1,STAT1 blocker,STAT3 act-2,NFkB act STAT3ct,STAT1 act-2
CN(C)C(CNC(=O)c1ccc(S(=O)(=O)N(C)C)cc1)Cc1ccccc1 (stereo not drawn),93,14,11,1.2,89,9,nt,nt,nt
Oc1ccc(Cl)cc1/C=C/c1ccc2cccc(O)c2n1,167*,55,-74,2.2,87,14,156*,100,92
Cc1ccc(-n2nc(C)cc2NC(=O)c2ccc(C)s2)cc1,136*,-13,-37,1,100,0,114,102,97
CC(C)CCNC(=O)Cc1ccccc1[N+](=O)[O-],150*,12,-47,0.92,91,10,128,102,96
COc1ccc(S(=O)(=O)N2CCN(c3ccc4nnc(-c5ccccc5)n4n3)CC2)cc1,143*,0,-41,0.73,104,-4,120,107,113
Cc1nn(-c2ccccn2)c(C)c1Oc1ccccc1O,97,-1,7,1,96,5,nt,nt,nt
CCOc1ccc(C(=O)NCc2cccs2)cc1,114,nt,-14,1.7,100,-5,nt,nt,nt
Cc1ccc(Cl)cc1N1CCN(C(=O)Cc2c(C(=O)O)[nH]c3ccccc23)CC1,138*,-9,-45,1.1,92,8,123,106,93
CC(C)C(=O)Nc1ccc(C(=O)NNC(=O)CCCOc2ccc(Cl)cc2Cl)cc1,102,14,5,1.2,104,-4,nt,nt,nt
COc1ccc(CN2CCN(S(=O)(=O)c3ccc(NC(C)=O)cc3)CC2)c(OC)c1OC,92,-5,10,1,105,-5,nt,nt,nt
CCOC(=O)/C(C#N)=C\C1=C(N2CCOCC2)CC(C)(C)OC1,97,1,12,0.98,94,6,nt,nt,nt
CCOC(=O)C1(Cc2ccc(OC)cc2)CCN(C(=O)c2cc3ccccc3[nH]2)CC1,156*,57,-68,1.5,120,-20,147*,109,117
CCn1c(=NC(=O)c2ccco2)sc2cccc(F)c21,144*,36,-48,1.7,121,-24,130,114,125*
Cc1ccc(-c2nc(N)n(C(=O)c3cccs3)n2)cc1,148*,18,-39,0.82,92,7,128,100,89
Cc1c(/C=C/C(=O)c2ccccc2)cnn1C,113,81,-11,2.6,107,-8,nt,nt,nt
